Bioassay records as filed in PubChem BioAssay.
Rows were chosen to be rich in hits. Some 3.8% of all compounds tested hit in one or more screens of this group.
T cell HTS – modulators of CD8 T cell-vesicle binding, primary screen, mouse 2C CD8+ T cells, flow cytometry | 2C CD8+ T cell-vesicle binding; active compounds read low | response (vesicle binding), % at 7 µM | 330,000 tested, 0.068% active | AID 2052, 2009;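 active = response, share of CD8 T cells binding vesicles, and their 90th percentile fluorescence all below set limits, cut at about 80% in these data, passing the limit was not always enough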;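 also: values below 100% mean blocked vesicle binding to the CD8+ T cells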
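Assay system – 2C mouse CD8+ T cells · Also added – QL9-loaded Drosophila micro-vesicles · Timing – Cell–vesicle co-incubation 1.5 h at 37 °C, staining 20 min on ice · Signal – flow cytometry of vesicle-bound cells · Measure – percent CD8+ FL2 mean versus row control · Controls – Peptide-free naked vesicles (low) and QL9 vesicles with 0.7% DMSO vehicle (high)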
rCAG RNA binder – binders of r(CAG) RNA repeats, primary screen, biochemical, fluorescence | r(CAG) RNA repeat, TO-PRO-1 dye displacement fluorescence | inhibition, % at 3 µM | 370,000 tested, 1.3% active;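 active = inhibition above the plate cutoff, the mean of all test compounds on that plate plus 3 SD, cut at about 35% in these data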;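 also: 0% = DMSO alone and 100% = 100 µM mitoxantrone as full dye displacement; higher means more dye released from RNA so lower well fluorescence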
V-ATPase pHluor – regulators of yeast V-ATPase proton pumping, primary screen, pHLuorin cytosolic pH fluorescence | response, % at 10 µM | S. cerevisiae | 350,000 tested, 0.37% active | AID 504577, 2011; in the data active = response mostly above about 7.3%, no sharp cut-off; inactive = mostly below about 5.4%; also: actives read high
B2AR ag – beta2AR agonists driving receptor internalization, primary screen, cell-based, FAP fluorogen, flow cytometry | Beta-2 adrenergic receptor (Homo sapiens), P07550 | response, % (concentration not given with the values) | 340,000 tested, 0.43% active | AID 504454, 2011 | Am2.2-beta2AR cells;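 active = response above a set limit, near 3 SD of response in nonfluorescent compounds, cut at about 42% in these data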
Target sequence (P07550 whole entry, looked up): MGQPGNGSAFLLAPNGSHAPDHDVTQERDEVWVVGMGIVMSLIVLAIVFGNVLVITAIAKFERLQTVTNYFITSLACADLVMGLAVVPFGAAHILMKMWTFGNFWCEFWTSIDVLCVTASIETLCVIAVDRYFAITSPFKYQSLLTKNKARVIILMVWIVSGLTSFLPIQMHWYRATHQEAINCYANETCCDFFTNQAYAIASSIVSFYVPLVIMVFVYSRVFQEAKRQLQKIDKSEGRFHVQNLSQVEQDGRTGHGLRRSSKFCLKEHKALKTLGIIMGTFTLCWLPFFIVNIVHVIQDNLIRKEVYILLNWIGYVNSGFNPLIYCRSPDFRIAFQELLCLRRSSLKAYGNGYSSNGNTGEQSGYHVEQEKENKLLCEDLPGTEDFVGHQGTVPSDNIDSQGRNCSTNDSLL
Granule exo inh – LAMP-1 surface exposure blockers, TALL-104 cells – cell-based, flow cytometry, MLPCN library, primary screen | TALL-104 LAMP-1 surface exposure; cells stimulated with thapsigargin and PMA | 360,000 tested, 0.66% active | AID 651702, 2012 | inhibition, % at 10 µM;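 active = inhibition above about 55%, limit read from the data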
MPTP block – mitochondrial permeability transition pore inhibitors, primary screen, biochemical, isolated mouse mitochondria, absorbance | Ca2+ swelling absorbance, 30 min | inhibition, % at 10 µM | 360,000 tested, 1.4% active | AID 602449, 2012;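 active = inhibition of 50% or more, scaled per plate between neutral and stimulator controls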;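 also: 0% = DMSO wells given calcium and 100% = 1 mM EGTA wells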
Granule exo CP1 – inhibitors of lytic granule exocytosis, confirmation, TALL-104 cells, flow cytometry, Cherry Pick01; inhibition, % at 10 µM; 1,500 tested, 11% active; LAMP-1 externalization; stimulated with PMA plus thapsigargin; shares compounds with Granule exo inh; in the data active = inhibition above about 60%;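 also: 0% = stimulated vehicle wells and 100% = unstimulated wells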
* = called active by the depositor; i = inactive; / = no result given.

SMILES	T cell HTS	rCAG RNA binder	V-ATPase pHluor	B2AR ag	Granule exo inh	MPTP block	Granule exo CP1
COc1cccc(CN(C)CC2CCCN(CCc3ccccc3C)C2)c1 (configuration not stated)	154.6	-11.8	-2.4	2.5	56.9*	1.3	-10.2
CCOC(=O)c1nnc(-c2ccc(C)cc2)nc1Sc1ccccc1Cl	303.7	-2.0	-4.0	11.0	78.6*	-1.9	12.7
Cc1cc2c(c(=O)o1)[C@@]1(C(=O)N(C)c3ccccc31)C1=C(CC(C)(C)CC1=O)O2	/	1.1	/	/	/	/	/
O=[N+]([O-])c1ccc(NN=Cc2ccccc2O)nc1	/	11.1	5.9	6.7	4.3	7.9	/
O=C(CN1CCN(C(c2ccccc2)c2ccccc2)CC1)N1CCN(c2ccccc2)CC1	274.8	0.0	2.0	19.1	71.1*	0.7	-1.0
Cc1ccc(SC[C@H](c2ccccc2)N2CCN(CCc3ccccc3)CCC2=O)cc1	328.9	-4.9	2.5	3.0	59.0*	1.8	-11.3
CN(C)CCC(=O)c1ccc2c(c1)OCO2	391.5	0.4	-0.9	4.3	102.3*	2.9	102.5*
NC(=O)c1ccc(NC(=O)c2ccc3c(c2)CCN3S(=O)(=O)c2ccccc2)cc1	428.6	6.3	0.6	12.6	71.9*	0.3	-0.7
COc1cc(NS(=O)(=O)c2ccc(NS(=O)(=O)c3ccc(C)cc3)cc2)nc(OC)n1	257.7	11.7	0.4	-2.9	-11.7	0.3	/
Cc1ccc2nc(-c3ccc(NC(=S)NC4CC(C)(C)NC(C)(C)C4)cc3)sc2c1	506.6	15.2	1.4	13.0	88.0*	31.7	97.6*
O=C(O)c1ccc(N/N=C/c2cc3ccccc3nc2Cl)cc1	278.5	11.9	5.6	2.6	-1.1	1.7	/
Cc1nc2ccccc2c2oc(C(=O)N3CCN(C(=O)c4ccco4)CC3)cc12	134.2	-3.5	1.3	-15.6	-3.4	-2.3	/
CCNc1nc(-c2sc(NC(=O)C(C)(C)C)nc2C)c(-n2cc(-c3ccccc3)nn2)s1	/	7.3	/	/	78.9*	0.1	57.6
COc1ccc(OC)c(CN2C(=O)CSCC2(C)c2nnnn2C2CCCC2)c1 (configuration not stated)	/	0.5	/	/	/	/	/
Cc1ccc(NC(=O)c2ccc(CS(=O)(=O)Cc3ccccc3C)o2)cc1C	/	10.8	/	/	/	/	/
COc1cc(OC)c(OC)cc1CN(C)CC1CCCN(CCc2ccccc2F)C1 (configuration not stated)	191.3	-13.0	-0.8	-5.2	46.1	1.1	/
CCc1ccc(NC(=O)CSCCO)cc1	180.0	-1.1	4.0	2.5	85.2*	-0.2	-12.5
COc1ccc(F)cc1-c1cc(C(=O)NCc2ccc(C(F)(F)F)cc2)[nH]n1	/	0.7	/	/	73.0*	-0.3	35.5
CCCCN(CCCNC(=O)CN1C(=O)COc2ccc(S(=O)(=O)N3CCC(C)CC3)cc21)Cc1ccccc1	188.4	-5.0	0.6	8.7	60.2*	0.9	-3.5
CCCN(c1ccccc1F)S(=O)(=O)c1cc(-c2cc(C)no2)ccc1OC	319.5	1.7	-2.5	28.4	89.4*	-0.8	-3.8
COCCCNC(=O)C[C@H]1C[C@@]2(C(=O)OC)C(=C[C@H](C3CCCC3)O[C@@H]2C)N(Cc2ccco2)C1=O	/	-1.4	/	/	/	/	/
COc1ccc2nc(C)cc(N3CCN(c4ccccc4)CC3)c2c1	298.8	-7.6	-1.9	5.8	64.6*	-0.3	-2.3
CC(COc1cc(F)cc(F)c1)CN1CCC(C(O)(c2ccccc2)c2ccccc2)CC1 (configuration not stated)	/	2.1	/	/	/	/	/
O=C(CCN1CCN(c2ccc([N+](=O)[O-])cc2)CC1)c1ccc(Cl)cc1	92.6	-0.7	2.9	0.8	84.1*	33.6	-7.6
Nc1ccc(NC(=O)NC2CCCCC2)cc1	274.2	5.7	-3.3	-1.1	-1.8	-2.6	/
SMILES	T cell HTS	rCAG RNA binder	V-ATPase pHluor	B2AR ag	Granule exo inh	MPTP block	Granule exo CP1
CN(C)S(=O)(=O)c1ccc(C(=O)Nc2nnc(-c3ccco3)o2)cc1	156.6	3.6	0.3	-1.3	-2.8	1.6	/
CCN(Cc1cccc(OC)c1)CC1CCCN(CCc2cccc(OC)c2)C1 (configuration not stated)	481.8	-9.4	-5.7	6.8	70.8*	12.4	-12.9
COC(=O)c1c(NC(=O)C2CC2)sc(C(=O)Nc2ccccc2)c1C	196.3	2.0	-1.2	-8.4	74.7*	-2.5	-13.7
COc1cccc(CNC(=O)[C@H]2CCCN2C(=O)[C@H]2CCCN2C(=O)c2ccccc2)c1	/	1.2	/	/	/	/	/
COc1ccc(C(C)=O)cc1COC(=O)c1cc2ccccc2cc1O	i	2.7	1.2	-4.3	91.4*	0.8	-5.5
CCOC(=O)C1(CCOc2ccccc2)CCN(Cc2ccc(O)cc2)CC1	267.3	-2.7	-4.8	10.7	56.5*	6.8	-5.3
CC(C)(C)c1ccc(S(=O)(=O)N2CCCC(C(=O)NCc3cccs3)C2)cc1 (configuration not stated)	/	0.2	/	/	/	/	/
CN(CC(=O)NCCCc1ccccc1)Cc1ccc(Br)cc1	191.6	12.8	-2.9	0.8	22.6	1.3	/
O=C1OC(c2ccc(O)cc2)(c2ccccc2O)c2ccccc21 (configuration not stated)	/	5.1	1.2	14.5	-1.3	2.1	/
COc1cc(C(=O)Nc2ccc(S(=O)(=O)N3CCOCC3)cc2)c([N+](=O)[O-])cc1OC	424.2	3.6	4.3	-0.8	74.3*	0.4	-4.2
COC(=O)Cn1c(C)nc2ccccc21	306.7	2.2	-1.9	4.3	1.3	-1.0	/
OCCC1CN(CCCc2ccccc2)CCN1CCc1ccccc1 (configuration not stated)	356.3	-5.2	-1.3	7.5	61.2*	1.2	-3.8
CCc1ccc(OCC(=O)Nc2ccc(S(=O)(=O)N3CCOCC3)cc2)cc1	370.1	-2.2	4.0	-5.4	0.1	-1.2	/
Cc1ccc(-n2c(CCc3ccccc3)nnc2SCC(=O)NCc2ccccc2)cc1C	197.7	-5.8	3.2	0.1	68.1*	1.9	12.7
Cc1cccn2c(=O)c3cc(C(=O)NC4CCCC4)c(=N)n(CCc4ccccc4)c3nc12	239.0	7.0	1.7	78.7*	68.7*	-0.8	-2.5
O=S1(=O)c2ccc(N3CCN(Cc4ccccc4F)CC3)cc2Oc2ccccc2CN1Cc1cn(Cc2cccc(C(F)(F)F)c2)nn1	/	12.4	/	/	/	/	/
CC(=O)/C=C1/C(=O)Nc2ccccc21	209.0	3.0	5.1	37.3	7.4	-1.1	/
Brc1ccccc1OCCNCc1ccccc1	317.5	-5.3	-1.0	-4.4	-0.6	28.0	/
CSc1ccc2c(c1)C(N1CCN(C)CC1)Cc1ccc(F)cc1S2 (configuration not stated)	953.4	-1.4	-6.0	33.5	69.4*	-6.9	39.1
COC(=O)[C@]12C[C@H](CC(=O)N3CCSCC3)C(=O)N(Cc3ccc(Cl)cc3Cl)C1=C[C@H](C(C)(C)C)O[C@@H]2C	/	7.8	/	/	/	/	/
CCC(=O)Nc1c(C#N)c2nc3ccccc3nc2n1-c1ccc(C)cc1	/	10.5	-4.6	5.4	3.3	15.2	/
